Results taken from PMC4303306 (Biochemistry, 2014).

Molecular target: T1, wild-type mouse Shp2 catalytic domain (Mus musculus, UniProt P35235)
T1 sequence (P35235 224-539): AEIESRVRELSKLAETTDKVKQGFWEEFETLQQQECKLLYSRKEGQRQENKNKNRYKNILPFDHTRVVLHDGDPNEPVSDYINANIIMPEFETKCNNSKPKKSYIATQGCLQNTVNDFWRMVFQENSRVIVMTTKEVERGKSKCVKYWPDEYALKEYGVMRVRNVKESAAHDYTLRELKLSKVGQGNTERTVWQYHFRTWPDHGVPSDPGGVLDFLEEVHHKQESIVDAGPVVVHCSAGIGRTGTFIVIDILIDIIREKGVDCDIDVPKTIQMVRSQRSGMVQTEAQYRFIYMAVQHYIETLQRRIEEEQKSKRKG
Assay: PTP inhibition assay with pNPP, wild-type Shp2 catalytic domain
Type: biochemical
Details: 120 min incubation
In short: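 Catalytic-domain PTP (50 nM) was preincubated with test compound or vehicle for 120 min at 37 °C in PTP buffer (50 mM 3,3-dimethyl glutarate pH 7.0, 1 mM EDTA, 50 mM NaCl). It was then assayed at 37 °C with pNPP at the enzyme's previously determined KM, quenched with 5 M NaOH and read at 405 nm. Activity was normalized to controls, and IC50 came from a four-parameter logistic fit. For Shp2, β-mercaptoethanol (250 μM–1 mM) was also tested at 500 nM compound.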

## fluorescein
  Shp2 inhibition (structure–activity comparison, Figure 2A): lack of Shp2 inhibition
